Most compounds without a hit are left out; they make up all but 2.9% or so of the library.
E-sel inducer: E-selectin induction in HUVECs, primary screen, imaging, HUVEC, immunofluorescence imaging, single point. actives 0.37% (n = 260,000). P16581. normalized: neutral wells 0, TNF-alpha wells 100. activation, % at 7.58 µM;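 active means mean E-selectin-positive cell signal at least 10% of the positive control, reached in at least 60% of replicates, without over 20% cell loss; inconclusive means no rule given, readout overlaps actives, possibly toxicity-flagged; inactive means the rest, including those meeting only one limit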
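System: HUVEC / Compound: single concentration / Signal: immunofluorescence imaging / Read-out: percent E-selectin-positive cells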
DENV2 CPE rescue: inhibitors of DENV2 cytopathic effect, primary screen, cell-based, plate reader, single concentration; DENV2-infected cells, cytopathic effect rescue; actives 1.7% (n = 350,000); CPE inhibition, % at 9.99 µM; in the data active means CPE inhibition above about 20%, passing the limit was not always enough; inconclusive means no clear call, values can overlap the other calls; tested in BHK-21 cells;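 further: 0% = median of neutral control wells and 100% = median of positive control wells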
SIRT5 inh: SIRT5 desuccinylase inhibitors, primary screen, biochemical, fluorescence imaging, single point, set 5; NAD-dependent protein deacylase sirtuin-5, mitochondrial (Homo sapiens), Q9NXA8; Purified SirT5, succinyl-peptide AMC, trypsin-coupled fluorescence; AID 652115, 2013; inhibition, % at 15 µM; actives 1.1% (n = 330,000); in the data active means inhibition above about 15%; inconclusive means no clear call, values can overlap the other calls
Target sequence (Q9NXA8 whole entry, looked up): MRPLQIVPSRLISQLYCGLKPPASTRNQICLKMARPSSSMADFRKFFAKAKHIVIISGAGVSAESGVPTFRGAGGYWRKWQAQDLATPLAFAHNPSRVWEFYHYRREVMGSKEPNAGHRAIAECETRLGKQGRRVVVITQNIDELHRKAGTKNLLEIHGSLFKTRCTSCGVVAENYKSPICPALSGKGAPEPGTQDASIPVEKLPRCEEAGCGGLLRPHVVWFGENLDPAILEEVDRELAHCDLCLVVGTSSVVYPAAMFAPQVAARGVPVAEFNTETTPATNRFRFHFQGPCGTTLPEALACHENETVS
Numbers without * were called inactive; ? = inconclusive; nt = no result shown; ! = not active in a repeat.

SMILES	E-sel inducer	DENV2 CPE rescue	SIRT5 inh
COc1ccc(CN2CCNC(=O)C2CC(=O)NCC2CCOCC2)c(C)c1C (centres undefined)	0	89*	0
Cc1cccc(N(CC(=O)NC2CC2)S(=O)(=O)c2ccc(Cl)cc2)c1	0	50*	-1
C/C(N)=C(/C#N)C(=O)CSc1nc2ccccc2c(=O)n1CCCOC(C)C	0	-1	-3
C[C@H](NC(=O)C[C@@H]1C[C@@H]2c3cc(NC(=O)NC4CCCC4)ccc3O[C@@H]2[C@@H](CO)O1)c1ccccc1	0	8	-2
CCN(CC)c1ccc(S(=O)(=O)N2CCOCC2)cc1NC(=O)CN1CCN(Cc2ccccc2)CC1	1	-3	29*
CC(C)(C)C(=O)CNCC(=O)C(C)(C)C	nt	13	25*
O=C(Nc1ncccc1Cl)c1cc2ccccc2o1	0	-5	20*
CCC(=O)N[C@H]1CC[C@@H](CCNC(=O)Nc2ccc(C(F)(F)F)cc2)O[C@H]1CO	0	9	-2
CCOC(=O)C1=C[C@@H](C(C)(C)C)N(S(=O)(=O)c2ccc(C)cc2)[C@H]1c1cccc(Cl)c1	0	-3	-2
COc1ccc(CCNC(=O)c2cnc3scc(C)n3c2=O)cc1OC	1	75*	1
CCCN1C[C@H](C)[C@@H](OC)CN(C)C(=O)c2cc(NC(=O)C3CCOCC3)ccc2OC[C@H]1C	0	0	1
Cc1cccc(Cl)c1OCCN1CCCC1	nt	70*	nt
C[C@H](CO)N1C[C@H](C)[C@H](CN(C)Cc2ccc(Cl)c(Cl)c2)Oc2c(NC(=O)NC3CCCCC3)cccc2C1=O	nt	-5	3
C[C@H](CO)N1C[C@H](C)[C@@H](CN(C)S(=O)(=O)c2ccc(Cl)cc2)Oc2c(NC(=O)C3CCCCC3)cccc2C1=O	-9	?	nt
CC(=O)Nc1ccc(N2C(=O)CSC2c2ccccc2)cc1 (centres undefined)	4	0	11
O=C([C@H]1[C@H](CO)[C@H]2Cn3c(cccc3=O)[C@@H]1N2Cc1cccc(Cl)c1)N1CCOCC1	0	6	3
CO[C@H](CN(C)S(=O)(=O)c1cn(C)cn1)[C@H](C)CN(C(=O)Nc1ccc(F)cc1)[C@H](C)CO	0	-2	10
O=C(C[C@@H]1CC[C@@H](NC(=O)c2cccc(F)c2)[C@@H](CO)O1)NCCN1CCCC1	1	-4	-3
COc1ccc(CN(C)C(=O)c2cnc(OC)cc2C(F)(F)F)c(OC)c1	0	0	-10
C[C@H]1CN([C@@H](C)CO)C(=O)c2cc(Br)cnc2O[C@@H]1CN(C)C(=O)CN(C)C	1	-9	1
CCN(CC)C(=O)COCc1cc(-c2ccc3c(c2)OCO3)on1	0	-5	-5
C[C@@H]1CCCCO[C@H](CN(C)C(=O)c2ccccc2)[C@@H](C)CN([C@@H](C)CO)C(=O)c2cc(NC(=O)Nc3ccc4c(c3)OCO4)ccc2O1	0	22*	0
CC(C)NC(=S)Nc1ccc2[nH]c(=O)[nH]c2c1	-1	0	-4
COc1cc(C(=O)NCCN2CCOCC2)cc(OC)c1OC	nt	nt	-6
O=C(Nc1ccc(O)cc1)C1CCCN1S(=O)(=O)c1ccc(F)cc1 (centres undefined)	0	4	nt
SMILES	E-sel inducer	DENV2 CPE rescue	SIRT5 inh
COc1cc(C(=O)NC2CCCC(C)C2C)ccc1OCC(=O)N1CCOCC1 (centres undefined)	0	-2	-1
C[C@H](CO)N1C[C@H](C)[C@H](CN(C)Cc2ccc(Oc3ccccc3)cc2)Oc2c(NS(C)(=O)=O)cccc2C1=O	31*	0	-1
COc1ccc(N2CC(C(=O)NCCc3ccc(Cl)cc3)CC2=O)cc1 (centres undefined)	0	-2	-1
COc1ccc([C@@H]2[C@@H]3C(=O)N(C(C)(C)C)C(=O)[C@@H]3[C@]3(Cc4ccccc4)C(=O)N(c4ccc(OC)cc4)C(=O)N23)cc1	0	?	1
C[C@H](CO)N1C[C@H](C)[C@H](CN(C)C(=O)CN(C)C)Oc2cc(C#Cc3ccccc3)ccc2S1(=O)=O	0	5	-2
Cc1ccc(NC(=O)c2ccc(S(=O)(=O)N3CCCCCC3)cc2)nc1	0	-2	-3
O=C(COC(=O)c1cc(Cl)ccc1O)NC(=O)NCc1ccccc1	nt	7	5
CO[C@H]1CN(C)C(=O)c2ccc(NC(=O)c3cnccn3)cc2OC[C@@H](C)NC[C@H]1C	0	nt	nt
Cc1ccc(S(=O)(=O)Nc2ccc3c(c2)C(=O)N([C@@H](C)CO)C[C@H](C)[C@@H](CN(C)S(=O)(=O)c2ccc(Cl)cc2)OCCCC[C@@H](C)O3)cc1	0	9	nt
Cc1cc(C)cc(CSCC(=O)N/N=C/c2ccc(OCC(=O)NCc3ccco3)cc2)c1	nt	-2	20*
Cc1cc(N2C(=O)C(O)=C(C(=O)c3cc4ccccc4o3)C2c2ccc(Cl)cc2)no1 (centres undefined)	nt	-2	13
Cn1c(SCC(=O)Nc2ccc(F)cc2)nnc1-c1cccnc1	0	22*	-3
Nc1ccccc1Oc1ncc(C(F)(F)F)cc1Cl	nt	nt	-5
CCCN1C[C@@H](C)[C@H](OC)CN(C)C(=O)c2cc(NC(=O)c3ccc(F)cc3)ccc2OC[C@@H]1C	0	-12	4
C[C@@H]1CCCCO[C@@H](CN(C)C(=O)Nc2ccc(C(F)(F)F)cc2)[C@@H](C)CN([C@H](C)CO)C(=O)c2cc(NC(=O)NC3CCCCC3)ccc2O1	nt	8	9
CCCN1C[C@@H](C)[C@@H](OC)CN(C)C(=O)c2ccc(NC(=O)Nc3c(C)noc3C)cc2OC[C@H]1C	0	5	-3
CCCN1CCN(CCCNC(=O)c2ccc3nc(N4CCC(C)CC4)sc3c2)CC1	0	-7	6
CC(C)C(NC(=O)c1cccs1)C(=O)NC1CCCCC1 (centres undefined)	0	-9	-3
O=S(=O)(NCc1c(Cl)cccc1Oc1ccccc1)c1ccccc1	0	32*	0
Cc1nc(S/C(=C\c2ccc(-c3ccc(C(=O)O)c(Cl)c3)o2)C(=O)O)n[nH]1	7	2	28*
Cc1noc(C)c1C(=O)N1CCN(S(=O)(=O)c2cccc(Cl)c2Cl)CC1	0	nt	-5
CCOC(=O)N1CCN(C(=O)c2ccccc2NC(=O)c2ccc(F)cc2)CC1	nt	3	3
NC(=O)CC(NC(=O)Cc1ccc(Cl)cc1)c1ccc(N2CCC(Cc3ccccc3)CC2)c([N+](=O)[O-])c1 (centres undefined)	0	-14	-2
CCc1nnc(NC(=O)c2ccc(S(=O)(=O)N3CCCCC3)cc2)s1	0	1	nt

Screening results from PubChem BioAssay.
